Our source for the Activity values is ChEMBL document CHEMBL3243949, “Discriminant--analytical investigation on the structural dependence of hyperglycemic and hypoglycemic activity in a series of substituted o-toluenesulfonylthioureas and o-toluenesulfonylureas” (1979).

The structures appear in SMILES notation.

The subject of the first test is Rattus norvegicus. In words: Effect on blood glucose level per 100 ml in rat at 70 mg/kg, ip after 90 mins. The class given is functional. The following applies: route intraperitoneal. The method, boiled down:
(§1)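 Narcotized rats, six per experiment; blood sugar measured before and 90 min after intraperitoneal dosing (70 and 100 mg/kg used in study). Glucose determined by o-toluidine reaction in acid medium. Values are mean of six rats ± 2 s. Classed hyper- or hypoglycemic by Student's t test, before vs after, when α < 0.01.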
`CCCCNC(=O)NS(=O)(=O)c1ccc(OC)cc1C` came in with an Activity of 114 mg.

In a further test the test system is Rattus norvegicus. Description: Hypoglycemic activity in rat assessed as blood glucose level per 100 ml at 70 mg/kg, ip after 90 mins. The class given is functional. The conditions noted are these: route intraperitoneal. The method in brief:
as §1
For `CCCCNC(=O)NS(=O)(=O)c1ccc(NC(C)=O)cc1C`, the Activity is recorded as 112 mg.
The same measure, in the same setting: under `CCCCNC(=O)NS(=O)(=O)c1ccc(C)cc1C` stands 102 mg.
Same read-out and setting: the same measure for `COc1ccc(S(=O)(=O)NC(=S)NCc2ccccc2)c(C)c1`: 97 mg; for `CCCCNC(=S)NS(=O)(=O)c1ccc(NC(C)=O)cc1C`: 116 mg; for `CCCCCOc1ccc(S(=O)(=O)NC(=S)NCCCC)c(C)c1`: 129 mg.
In the case of `COc1ccc(S(=O)(=O)NC(=O)NCc2ccccc2)c(C)c1`, the Activity was 104 mg.
Same read-out and setting: the same measure for `CCCCNC(=O)NS(=O)(=O)c1ccc(OCCC)cc1C`: 130 mg; for `CCCCNC(=O)NS(=O)(=O)c1ccc(OCC)cc1C`: 114 mg; for `CCCCNC(=S)NS(=O)(=O)c1ccc(C)cc1C`: 119 mg.
With `CCCCNC(=S)NS(=O)(=O)c1ccc(OCC)cc1C`, the Activity came out at 99 mg.
The same measure, in the same setting: the same measure for `CCCCOc1ccc(S(=O)(=O)NC(=S)NC)c(C)c1`: 77 mg.

In another test the test system is Rattus norvegicus. In words: Hyperglycemic activity in rat assessed as blood glucose level per 100 ml at 70 mg/kg, ip after 90 mins. The test is classed as functional. The following applies: route intraperitoneal. The method, boiled down: as §1
With `CCNC(=O)NS(=O)(=O)c1ccc(OC)cc1C`, the Activity was determined as 135 mg.
`COc1ccc(S(=O)(=O)NC(N)=O)c(C)c1`: the Activity stood at 97 mg.
Consider `CCCNC(=O)NS(=O)(=O)c1ccc(OC)cc1C`, for which the Activity is recorded as 135 mg.
The same measure, in the same setting: under `CCCCOc1ccc(S(=O)(=O)NC(=O)NC)c(C)c1` stands 96 mg; under `CCCCCOc1ccc(S(=O)(=O)NC(=O)NCCCC)c(C)c1`, 79 mg; under `CCCCNC(=O)NS(=O)(=O)c1ccc(OCCCC)cc1C`, 113 mg.
Take `CNC(=O)NS(=O)(=O)c1ccc(OC)cc1C`: the Activity is given as 142 mg.
Regarding `CCOc1ccc(S(=O)(=O)NC(N)=O)c(C)c1`, the Activity is listed as 103 mg.
On the same count and under the same terms, the same measure for `CCCNC(=S)NS(=O)(=O)c1ccc(OC)cc1C`: 153 mg; for `CCCCNC(=S)NS(=O)(=O)c1ccc(OCCC)cc1C`: 160 mg.
